Data taken from ChEMBL document CHEMBL1938233, “2-Oxo-N-aryl-1,2,3,4-tetrahydroquinoline-6-sulfonamides as activators of the tumor cell specific M2 isoform of pyruvate kinase” (Bioorg Med Chem Lett, 2011).
The source made the active and inactive calls. The rule behind the calls is not given here.

Assays:
[1] = target: T1, Pyruvate kinase PKM (Homo sapiens, UniProt P14618); experiment: Activation of human PKM2 assessed as ATP product formation at 57 µM after 1 hr by luminescent pyruvate kinase-luciferase coupled assay
Target sequence in this assay (P14618 2-531 limits assumed): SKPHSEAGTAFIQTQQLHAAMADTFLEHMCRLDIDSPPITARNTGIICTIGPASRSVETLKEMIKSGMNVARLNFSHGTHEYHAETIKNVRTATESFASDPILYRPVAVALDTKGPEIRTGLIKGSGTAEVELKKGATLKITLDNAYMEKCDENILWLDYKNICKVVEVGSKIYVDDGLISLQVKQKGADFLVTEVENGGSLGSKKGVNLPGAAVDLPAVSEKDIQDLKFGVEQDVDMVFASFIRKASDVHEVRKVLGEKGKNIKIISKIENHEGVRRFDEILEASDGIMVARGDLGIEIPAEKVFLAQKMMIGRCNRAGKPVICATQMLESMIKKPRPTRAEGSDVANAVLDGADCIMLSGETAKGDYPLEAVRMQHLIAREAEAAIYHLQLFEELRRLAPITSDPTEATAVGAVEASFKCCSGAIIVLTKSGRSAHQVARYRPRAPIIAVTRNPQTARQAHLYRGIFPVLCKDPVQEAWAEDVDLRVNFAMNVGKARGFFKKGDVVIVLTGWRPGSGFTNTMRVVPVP

[2] = target: T1, Pyruvate kinase PKM; experiment: Activation of human PKM2 assessed as ATP product formation at 57 uM after 1 hr by luminescent pyruvate-kinase luciferase coupled assay
Summary of the method: (§1)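 Luminescent pyruvate kinase–luciferase coupled assay. AC50 is the mean of three separate experiments. Maximum response is % activation at 57 μM compound, normalized as described in the supporting information.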
Target sequence in this assay (P14618 2-531 limits assumed): as above

[3] = target: T1, Pyruvate kinase PKM; experiment: Activation of human PKM2 assessed as ATP product formation after 1 hr by luminescent pyruvate kinase-luciferase coupled assay
Summary of the method: as §1

[4] = tested on: Caco-2; experiment: Efflux ratio of permeability from basolateral to apical side over apical to basolateral side in human Caco2 cells at pH 7.4 after 2 hrs by LC/MS/MS analysis; settings: caco-2, pH 7.4, 2 h
[5] = target: Pyruvate kinase PKLR (Homo sapiens) (UniProt P30613); experiment: Activation of PKLR assessed as ATP product formation at 57.5 uM after 1 hr by luminescent pyruvate kinase-luciferase coupled assay
[6] = Apparent permeability from basolateral to apical side of human Caco2 cells at pH 7.4 after 2 hrs by LC/MS/MS analysis; type: ADME, cell-based; settings: Caco-2, pH 7.4
[7] = tested on: Liver microsomes; experiment: Half life in human liver microsomes at 2 uM after 2 mins by LC/MS/MS analysis; type: ADME, Microsome
[8] = tested on: Liver; experiment: Half life in mouse liver microsomes at 2 uM after 2 mins by LC/MS/MS analysis; type: ADME, Microsome
[9] = Apparent permeability from apical to basolateral side of human Caco2 cells at pH 7.4 after 2 hrs by LC/MS/MS analysis; type: ADME, cell-based; settings: Caco-2, pH 7.4
[10] = target: T1, Pyruvate kinase PKM; experiment: Activation of human PKM2 assessed as reduction in Km for PEP at 10 uM by after 6 mins by fluorescent pyruvate kinase-lactate dehydrogenase coupled assay
Summary of the method: (§2)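 PK–LDH coupled kinetic assay run at about 22 °C with 10 nM PKM2, 200 mM KCl and 15 mM MgCl2. Either ADP or PEP was held at 4.0 mM while the other substrate was varied. Initial velocity (pmol/min) was measured with and without compound at 10 μM.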
Target sequence in this assay (P14618 2-531 limits assumed): as above

[11] = target: T1, Pyruvate kinase PKM; experiment: Activation of human PKM2 assessed as effect on Km of ADP at 10 uM by after 6 mins by fluorescent pyruvate kinase-lactate dehydrogenase coupled assay
Summary of the method: as §2
Target sequence in this assay (P14618 2-531 limits assumed): as above

[12] = Aqueous kinetic solubility of the compound in PBS buffer; type: physicochemical

Sequence of Pyruvate kinase PKLR (Homo sapiens) (P30613 whole entry, looked up): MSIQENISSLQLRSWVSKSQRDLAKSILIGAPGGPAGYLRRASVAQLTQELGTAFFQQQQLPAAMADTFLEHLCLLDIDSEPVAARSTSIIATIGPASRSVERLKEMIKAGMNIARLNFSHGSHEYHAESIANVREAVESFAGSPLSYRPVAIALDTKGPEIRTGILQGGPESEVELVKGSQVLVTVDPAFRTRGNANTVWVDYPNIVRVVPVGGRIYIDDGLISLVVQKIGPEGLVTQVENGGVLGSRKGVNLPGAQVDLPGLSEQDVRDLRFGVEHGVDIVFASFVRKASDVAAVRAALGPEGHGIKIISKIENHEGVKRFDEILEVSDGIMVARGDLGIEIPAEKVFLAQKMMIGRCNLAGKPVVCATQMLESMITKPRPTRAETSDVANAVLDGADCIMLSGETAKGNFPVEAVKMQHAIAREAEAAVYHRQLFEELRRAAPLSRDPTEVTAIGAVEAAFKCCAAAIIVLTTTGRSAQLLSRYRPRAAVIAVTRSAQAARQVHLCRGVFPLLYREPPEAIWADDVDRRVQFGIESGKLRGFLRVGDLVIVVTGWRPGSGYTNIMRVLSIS

| SMILES | Emax [1] | Emax [2] | other results |
| --- | --- | --- | --- |
| Cc1ccc(NS(=O)(=O)c2cc3c(cc2-c2ccccc2)NC(=O)CO3)cc1C | inactive | – | – |
| Cc1cc(NS(=O)(=O)c2ccc3c(c2)CCC(=O)N3)ccc1F | – | 128% | – |
| Cc1ccc(NS(=O)(=O)c2cc3c(cc2/C=C/c2ccccc2)NC(=O)CO3)cc1C | inactive | – | – |
| Cc1ccc(NS(=O)(=O)c2cc(Br)cc3c2NC(=O)CC3)cc1C | – | – | Activity [3]: inactive |
| Cc1cc(NS(=O)(=O)c2cc3c(cc2N[C@@H](C)CO)NC(=O)CC3)ccc1F | 95% | – | – |
| Cc1cc(NS(=O)(=O)c2ccc3c(c2)CCC(=O)N3)ccc1Cl | – | 121% | – |
| Cc1ccc(NS(=O)(=O)c2ccc3c(c2)CCC(=O)N3)cc1C | – | – | Ratio [4]: 0.82; Activity [5]: < 25%; Papp B→A at 2 h [6]: 12.2 ×10⁻⁶ cm/s; t1/2 [7]: 6 min; EC50 [3]: 790 nM; t1/2 [8]: 17.3 min; Papp A→B at 2 h [9]: 14.9 ×10⁻⁶ cm/s |
| Cc1ccc(NS(=O)(=O)c2ccc3c(c2)CCC(=O)N3)cc1 | – | 102% | – |
| Cc1ccc(NS(=O)(=O)c2ccc3[nH]c(=O)[nH]c3c2)cc1C | inactive | – | – |
| C[C@@H](CO)Nc1cc2c(cc1S(=O)(=O)Nc1ccc(F)c(Cl)c1)CCC(=O)N2 | 92% | – | Ratio [4]: 10.91; Activity [5]: < 25%; Papp B→A at 2 h [6]: 17.5 ×10⁻⁶ cm/s; t1/2 [7]: 78.8 min; t1/2 [8]: 36.3 min; Papp A→B at 2 h [9]: 1.61 ×10⁻⁶ cm/s |
| CC(=O)N1CCCc2cc(S(=O)(=O)Nc3ccc(C)c(C)c3)ccc21 | 76% | – | – |
| Cc1cc(NS(=O)(=O)c2cc3c(cc2F)NC(=O)CC3)ccc1F | 92% | – | – |
| Cc1ccc(NS(=O)(=O)c2cc3c(cc2N2CCCC2)NC(=O)CC3)cc1C | 123% | – | – |
| COc1cccc(NS(=O)(=O)c2ccc3c(c2)CCC(=O)N3)c1 | – | 115% | – |
| Cc1ccc(NS(=O)(=O)c2cc3c(cc2C)NC(=O)CO3)cc1C | 111% | – | – |
| O=C1CCc2cc(S(=O)(=O)Nc3ccc4c(c3)CCC4)ccc2N1 | – | 73% | – |
| Cc1ccc(NS(=O)(=O)c2ccc(N3CCCC3=O)cc2)cc1C | 60% | – | – |
| Cc1ccc(NS(=O)(=O)c2cc3c(cc2N2CCCCC2)NC(=O)CC3)cc1C | 47% | – | – |
| COc1ccc(NS(=O)(=O)c2ccc3c(c2)CCC(=O)N3)cc1 | – | 85% | – |
| Cc1ccc(NS(=O)(=O)c2cc3c(cc2N[C@@H](C)CO)NC(=O)CC3)cc1Cl | 96% | – | Ratio [4]: 10.51; Activity [5]: < 25%; Papp B→A at 2 h [6]: 11.9 ×10⁻⁶ cm/s; t1/2 [7]: 30.4 min; EC50 [3]: 60 nM; t1/2 [8]: 22.9 min; Papp A→B at 2 h [9]: 1.13 ×10⁻⁶ cm/s |
| O=C1CCc2cc(S(=O)(=O)Nc3cccc(F)c3)ccc2N1 | – | 101% | EC50 [3]: 790 nM |
| Cc1ccc(NS(=O)(=O)c2cc3c(cc2F)NC(=O)CC3)cc1Cl | 112% | – | Ratio [4]: 1; Papp B→A at 2 h [6]: 6.24 ×10⁻⁶ cm/s; t1/2 [7]: 22.9 min; t1/2 [8]: 54.1 min; Papp A→B at 2 h [9]: 6.22 ×10⁻⁶ cm/s |
| Cc1ccc(NS(=O)(=O)c2cc3c(cc2NC(C)C)NC(=O)CC3)cc1C | 123% | – | – |
| O=C1CCc2cc(S(=O)(=O)Nc3ccc(Cl)cc3)ccc2N1 | – | 106% | – |
| O=C1CCc2cc(S(=O)(=O)Nc3ccc4c(c3)OCCO4)ccc2N1 | – | 100% | – |
| O=C1CCc2cc(S(=O)(=O)Nc3ccc(F)cc3)ccc2N1 | – | 84% | – |
| Cc1ccc(NS(=O)(=O)c2cc(N[C@@H](C)CO)cc3c2NC(=O)CC3)cc1Cl | – | – | Activity [3]: inactive |

| SMILES | Emax [1] | Emax [2] | other results |
| --- | --- | --- | --- |
| Cc1ccc(NS(=O)(=O)c2ccc3c(ccn3C)c2)cc1C | 47% | – | EC50 [3]: 19900 nM |
| O=C1CCc2cc(S(=O)(=O)Nc3ccncc3)ccc2N1 | – | inactive | – |
| Cc1ccc(NS(=O)(=O)c2cc3c(cc2Cl)CCC(=O)N3)cc1C | 92% | – | – |
| Cc1ccc(NS(=O)(=O)c2cc3c(cc2N[C@@H](C)CO)CCC(=O)N3)cc1Cl | 54% | – | – |
| Cc1ccc(NS(=O)(=O)c2ccc3c(c2)N(C)CCO3)cc1C | 81% | – | – |
| O=C1CCc2cc(S(=O)(=O)Nc3cccc(Cl)c3)ccc2N1 | – | 104% | EC50 [3]: 410 nM |
| Cc1ccc(NS(=O)(=O)c2cc3c(cc2NCCO)NC(=O)CC3)cc1C | 132% | – | – |
| O=C1CCc2cc(S(=O)(=O)Nc3cccc(C(F)(F)F)c3)ccc2N1 | – | 109% | – |
| Cc1ccc(NS(=O)(=O)c2cc3c(cc2NCC(C)(C)O)NC(=O)CC3)cc1C | 83% | – | – |
| O=C1CCc2cc(S(=O)(=O)Nc3ccc4ccccc4c3)ccc2N1 | – | 121% | – |
| Cc1ccc(NS(=O)(=O)c2cccc(Cl)c2)cc1C | 71% | – | – |
| O=C1CCc2cc(S(=O)(=O)Nc3ccc(Cl)c(Cl)c3)ccc2N1 | – | 95% | – |
| Cc1ccc(NS(=O)(=O)c2ccc3ccccc3c2)cc1C | 69% | – | – |
| Cc1ccc(NS(=O)(=O)c2cc3c(cc2Br)CCC(=O)N3)cc1C | 52% | – | EC50 [3]: 6600 nM |
| Cc1ccc(NS(=O)(=O)c2ccc3c(c2)CCC(C)(C)O3)cc1C | 62% | – | – |
| Cc1ccc(NS(=O)(=O)c2cc3c(cc2N[C@H](C)CO)NC(=O)CC3)cc1C | 108% | – | EC50 [3]: 880 nM |
| O=C1CCc2cc(S(=O)(=O)Nc3ccc(F)c(Cl)c3)c(F)cc2N1 | 88% | – | Ratio [4]: 0.84; Activity [5]: < 25%; Papp B→A at 2 h [6]: 7.91 ×10⁻⁶ cm/s; Activity [10]: Active; Activity [11]: inactive; t1/2 [7]: 277.2 min; EC50 [3]: 90 nM; t1/2 [8]: 117.5 min; Papp A→B at 2 h [9]: 9.38 ×10⁻⁶ cm/s |
| O=C1CCc2cc(S(=O)(=O)Nc3cccc(-c4ccccc4)c3)ccc2N1 | – | inactive | – |
| Cc1ccc(NS(=O)(=O)c2ccc(F)cc2)cc1C | inactive | – | – |
| Cc1ccc(NS(=O)(=O)c2cc(N[C@@H](C)CO)cc3c2NC(=O)CC3)cc1C | – | – | Activity [3]: inactive |
| CC(=O)N1CCc2cc(S(=O)(=O)Nc3ccc(C)c(C)c3)ccc21 | 96% | – | – |
| CC(=O)Nc1cccc(S(=O)(=O)Nc2ccc(C)c(C)c2)c1 | 58% | – | – |
| Cc1ccc(NS(=O)(=O)c2ccc3c(c2)NC(=O)CO3)cc1C | 81% | – | – |
| Cc1ccc(NS(=O)(=O)c2cc3c(cc2N(C)C)NC(=O)CC3)cc1C | 129% | – | t1/2 [7]: 19.4 min; t1/2 [8]: 21.7 min |
| Cc1ccc(NS(=O)(=O)c2ccc3c(c2)CC(=O)N3C)cc1C | 119% | – | – |
| CNc1cc2c(cc1S(=O)(=O)Nc1ccc(C)c(C)c1)CCC(=O)N2 | 102% | – | t1/2 [7]: 19.7 min; t1/2 [8]: 19.1 min |
| Cc1ccc(NS(=O)(=O)c2ccc3c(c2)CCC(=O)N3)cc1F | – | 138% | – |

| SMILES | Emax [1] | Emax [2] | other results |
| --- | --- | --- | --- |
| Cc1cccc(NS(=O)(=O)c2ccc3c(c2)CCC(=O)N3)c1 | – | 101% | EC50 [3]: 250 nM |
| Cc1ccc(NS(=O)(=O)c2cc3c(cc2N(C)C)CCC(=O)N3)cc1C | 106% | – | – |
| Cc1ccc(NS(=O)(=O)c2cc(Br)cc3c2NC(=O)CC3)cc1Cl | – | – | Activity [3]: inactive |
| Cc1ccc(NS(=O)(=O)c2ccc3c(c2)CC(=O)N3)cc1C | 57% | – | – |
| Cc1ccc(NS(=O)(=O)c2cc3c(cc2N[C@@H](C)CO)NC(=O)CC3)cc1C | 116% | – | EC50 [3]: 170 nM |
| Cc1ccc(NS(=O)(=O)c2cc3c(cc2Br)CCC(=O)N3)cc1Cl | 51% | – | EC50 [3]: 7430 nM |
| Cc1ccc(NS(=O)(=O)c2ccc3c(c2)oc(=O)n3C)cc1C | 95% | – | – |
| O=C1CCc2cc(S(=O)(=O)Nc3cccnc3)ccc2N1 | – | inactive | – |
| CC(=O)Nc1ccc(S(=O)(=O)Nc2ccc(C)c(C)c2)cc1 | < 40% | – | – |
| COc1ccc(S(=O)(=O)Nc2ccc(C)c(C)c2)cc1 | 53% | – | – |
| Cc1ccc(NS(=O)(=O)c2cc3c(cc2Cl)CCC(=O)N3)cc1Cl | 109% | – | – |
| Cc1ccc(NS(=O)(=O)c2cc3c(cc2NC(C)CO)NC(=O)CC3)cc1C (racemic) | 124% | – | EC50 [3]: 230 nM; Kinetic_solubility [12]: > 120 µM |
| Cc1ccc(NS(=O)(=O)c2cc3c(cc2F)NC(=O)CC3)cc1C | 101% | – | t1/2 [7]: 16.5 min; t1/2 [8]: 34.3 min |
| CCN(CC)c1cc2c(cc1S(=O)(=O)Nc1ccc(C)c(C)c1)CCC(=O)N2 | 106% | – | – |
| Cc1ccc(NS(=O)(=O)c2cccc(C(=O)O)c2)cc1C | inactive | – | – |
| O=C1CCc2cc(S(=O)(=O)Nc3ccccc3F)ccc2N1 | – | 95% | – |
| Cc1ccccc1NS(=O)(=O)c1ccc2c(c1)CCC(=O)N2 | – | 94% | – |
| O=C1CCc2cc(S(=O)(=O)Nc3ccc(F)c(Cl)c3)ccc2N1 | – | 123% | EC50 [3]: 290 nM |
| Cc1ccc(NS(=O)(=O)c2ccc3c(c2)CCCC(=O)N3)cc1C | 88% | – | – |
| Cc1cc(NS(=O)(=O)c2cc3c(cc2F)NC(=O)CC3)ccc1Cl | 93% | – | – |
| O=C1CCc2cc(S(=O)(=O)Nc3ccc4ncccc4c3)ccc2N1 | – | inactive | – |
| Cc1ccc(NS(=O)(=O)c2cc3c(cc2N2CCC(N(C)C)C2)NC(=O)CC3)cc1C (racemic) | inactive | – | – |
| Cc1ccc(NS(=O)(=O)c2cc3c(cc2Cl)NC(=O)CO3)cc1C | 80% | – | – |
| COc1cccc(Cn2ncc3c4sc([S+](C)[O-])cc4n(C)c3c2=O)c1 (stereo not given) | – | – | EC50 [3]: 73 nM |
| Cc1ccc(NS(=O)(=O)c2ccc3c(c2)CCC(=O)N3)cc1Cl | – | 104% | EC50 [3]: 100 nM |
